From PMC4398643 (Analytical biochemistry, 2015)

Molecular target: T1, 15-LOX-2 (Homo sapiens, UniProt O15296)
T1 sequence (O15296 1-676): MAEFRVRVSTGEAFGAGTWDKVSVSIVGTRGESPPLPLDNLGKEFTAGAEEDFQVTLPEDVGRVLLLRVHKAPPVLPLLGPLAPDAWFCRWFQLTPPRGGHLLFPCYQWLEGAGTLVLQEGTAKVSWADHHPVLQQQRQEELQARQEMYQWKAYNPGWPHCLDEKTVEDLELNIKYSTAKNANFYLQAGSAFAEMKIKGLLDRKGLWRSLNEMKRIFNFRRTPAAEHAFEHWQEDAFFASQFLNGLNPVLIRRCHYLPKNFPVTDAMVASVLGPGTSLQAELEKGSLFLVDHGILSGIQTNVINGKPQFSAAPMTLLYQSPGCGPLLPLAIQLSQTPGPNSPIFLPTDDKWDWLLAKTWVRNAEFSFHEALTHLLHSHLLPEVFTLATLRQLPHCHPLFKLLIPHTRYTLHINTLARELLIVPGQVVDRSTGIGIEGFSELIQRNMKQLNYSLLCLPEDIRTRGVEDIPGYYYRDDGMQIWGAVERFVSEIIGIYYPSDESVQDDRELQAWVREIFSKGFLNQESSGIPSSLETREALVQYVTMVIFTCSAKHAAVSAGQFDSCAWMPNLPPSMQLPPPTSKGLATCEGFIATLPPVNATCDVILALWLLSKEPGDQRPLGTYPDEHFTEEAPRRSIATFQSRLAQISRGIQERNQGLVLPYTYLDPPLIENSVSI
Experiment: 96-well allosteric effector assay
Assay type: biochemical
Conditions: for AA/GLA ratio (15-HETE/13-HOTrE(γ) peak area ratio): 4 µM AA and 16 µM GLA, ratio without effector 2.3 ± 0.1
In short: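 15-LOX-2 (~150 nM final) is preincubated 30 s with the perdeuterated effector in 50 mM ammonium bicarbonate, pH 7.5, with 0.01% PPS detergent in 96-well plates. Turnover uses AA:GLA at 1:4 (20 µM total substrate), kept below 20% conversion. Plates are held at 4° C during HPLC-MS analysis, with products identified by MS/MS. The substrate preference is the 15-HETE/13-HOTrE(γ) peak-area ratio.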

- AA/GLA ratio (15-HETE/13-HOTrE(γ) peak area ratio) (10 µM d30-13-HODE): 1.4 ± 0.1
- AA/GLA ratio (15-HETE/13-HOTrE(γ) peak area ratio) (20 µM d30-13-HODE): 1.1 ± 0.1
Compound: [2H]C(C([2H])=C([2H])C([2H])(O)C([2H])([2H])C([2H])([2H])C([2H])([2H])C([2H])([2H])C([2H])([2H])[2H])=C([2H])C([2H])([2H])C([2H])([2H])C([2H])([2H])C([2H])([2H])C([2H])([2H])C([2H])([2H])C([2H])([2H])C(=O)O (stereo not drawn) [d30-13-HODE]
- effect on AA and GLA catalysis (based on standard curve for AA and GLA products, data not shown): reducing AA catalysis, but not affecting GLA catalysis significantly
